For one data set, the system named is HL-60. Description: Cytotoxicity against human HL60 cells after 24 hrs by MTT assay. Particulars: HL-60, 24 h. In kind it is cell-based. A digest of the protocol: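 MTT colorimetric assay on HL-60 promyelocytic leukemia cells (RPMI 1640, 10% FBS, no antibiotics, 37 °C, 5% CO2) as a preliminary screen for unspecific cytotoxicity; cisplatin as reference.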
Data set [1] has as its system Yarrowia lipolytica. Description: Antifungal activity against Yarrowia lipolytica DSM 1345 after 48 hrs. The format is organism-based. Particulars: in vivo. A digest of the protocol:
(§1)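 MIC against the yeast strains determined according to DIN 58940-84; clotrimazole as positive control.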

The target in data set [2] is T1, 7-dehydrocholesterol reductase (Homo sapiens) (UniProt Q9UBM7).
T1 sequence (whole entry): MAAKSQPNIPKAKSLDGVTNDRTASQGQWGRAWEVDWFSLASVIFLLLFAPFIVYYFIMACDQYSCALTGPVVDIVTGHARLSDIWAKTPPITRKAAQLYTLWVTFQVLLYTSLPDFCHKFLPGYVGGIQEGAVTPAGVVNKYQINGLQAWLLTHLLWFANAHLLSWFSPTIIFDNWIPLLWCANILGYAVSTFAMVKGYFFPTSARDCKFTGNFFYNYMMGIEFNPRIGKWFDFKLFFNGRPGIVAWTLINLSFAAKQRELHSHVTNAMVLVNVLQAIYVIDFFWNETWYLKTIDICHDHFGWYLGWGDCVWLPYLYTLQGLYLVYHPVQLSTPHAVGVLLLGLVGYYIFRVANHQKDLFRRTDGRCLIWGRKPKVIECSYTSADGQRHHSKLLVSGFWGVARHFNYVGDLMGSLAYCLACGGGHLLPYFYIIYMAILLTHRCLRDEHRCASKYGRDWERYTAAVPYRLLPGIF
Put plainly: Inhibition of 7-dehydrocholesterol reductase in human HL60 cells assessed as accumulation of 7-dehydrocholesterol at 1 uM after 24 hrs by GC/MS analysis. In kind it is cell-based. The note with it: HL-60. A digest of the protocol:
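HL-60 cells (1 × 10⁶) in lipid-free HL-60 medium given inhibitor at 50 μM or 1 μM (ethanol blank) for 24 h at 37 °C, 5% CO2. Pellet saponified in 1 M NaOH, 1 h at 70 °C, then TBME microextraction with cholestane internal standard. GC-MS sterol pattern compared with blanks and with AY 9944 and BM 15.766 references.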

Data set [3] concerns Nakaseomyces glabratus. Put plainly: Antifungal activity against Candida glabrata DSM 11226 after 36 hrs by disc diffusion method. The format is organism-based. Particulars: in vivo. On the technique in general: In agar diffusion tests the substance spreads into inoculated agar from a disc or well.
Data set [4] concerns Nakaseomyces glabratus. Description: Antifungal activity against Candida glabrata DSM 11226 after 48 hrs. The format is organism-based. Particulars: in vivo. Put shortly: as §1
The nature of data set [5]: Antibacterial activity against Streptococcus entericus DSM 14446 after 36 hrs by disc diffusion method.
A short description of data set [6]: Antibacterial activity against Pseudomonas antimicrobica DSM 8361 after 36 hrs by disc diffusion method. The note with it: burkholderia gladioli.
A short description of data set [7]: Antifungal activity against Aspergillus brasiliensis DSM 1988 after 36 hrs by disc diffusion method.
Data set [8] can be described thus: Antifungal activity against Hyphopichia burtonii DSM 70663 after 36 hrs by disc diffusion method.
Data set [9] deals with T2, 7-dehydrocholesterol reductase (Homo sapiens, UniProt Q9UBM7).
T2 sequence (Q9UBM7 whole entry): T1 sequence (whole entry)
Description: Inhibition of […]-mediated cholesterol biosynthesis in human HL60 cells assessed as inhibition of 2-[13C]acetate after 24 hrs GC/MS analysis. The format is cell-based, HL-60. Put shortly: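 Whole-cell cholesterol synthesis in HL-60 cells, 24 h with inhibitor and sodium 2-¹³C-acetate; six concentrations plus blank, in triplicate. Newly made labeled cholesterol (m/z 372–379, 462–469) measured by GC-MS against cholestane and normalized to Bradford protein. % inhibition against untreated control fitted to a variable-slope sigmoid, bottom fixed at 0, giving IC50; BM 15.766 as reference.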

The next data set deals with Escherichia coli. Put plainly: Antibacterial activity against Escherichia coli DSM 426 after 36 hrs by disc diffusion method. Particulars: in vivo. The format is organism-based.
Data set [10] concerns Yarrowia lipolytica. Put plainly: Antifungal activity against Yarrowia lipolytica DSM 1345 after 36 hrs by disc diffusion method. The note with it: in vivo. In kind it is organism-based.
Data set [11] can be described thus: Antibacterial activity against Staphylococcus equorum DSM 20675 after 36 hrs by disc diffusion method.
In data set [12] the test system is Saccharomyces cerevisiae. Put plainly: Antifungal activity against Saccharomyces cerevisiae DSM 1333 after 36 hrs by disc diffusion method. The format is organism-based. The note with it: in vivo.
Data set [13] concerns Saccharomyces cerevisiae. Description: Antimicrobial activity against Saccharomyces cerevisiae DSM 1333 after 48 hrs. In kind it is organism-based. The note with it: in vivo. A digest of the protocol: as §1
Data set [14] deals with T1, 7-dehydrocholesterol reductase (Homo sapiens). Description: Ratio of BM15.766 IC50 to compound IC50 for […]-mediated cholesterol biosynthesis in human HL60 cells. The format is cell-based. The note with it: HL-60.

Activity calls are given as the source filed them. The calls are words filed in the database; no cut-off is given here. A value given as a limit tells only on which side of the number the result lay.

`COc1cc2c(cc1O)CCN(CCc1ccc(OC)c(OC)c1)C2`: the IC50 (in general, the point on the concentration scale where inhibition reaches its midpoint) was greater than 50000 nM in the data set with HL-60 and 7300 nM in data set [9]. Moreover, the MIC against Yarrowia lipolytica [1], in the data set with Nakaseomyces glabratus [4] and in the data set with Saccharomyces cerevisiae [13] was greater than 20 µg/mL throughout. The “7-DHCR inhibition (active/not active)” value in [2] is “Active”. In addition, the Activity entry with Nakaseomyces glabratus [3] is on record as “Non-toxic”; in [5] it was “Non-toxic”; in [6], “Non-toxic”; in data set [7], “Non-toxic”; in data set [8], “Toxic”; in the data set on Escherichia coli, “Non-toxic”. For the same compound, the Activity result (with Yarrowia lipolytica [10]; in [11]; in the data set with Saccharomyces cerevisiae [12]) was “Non-toxic” throughout.
As for `O=C(O)c1ccc(CCN2CCN(C/C=C/c3ccc(Cl)cc3)CC2)cc1`, in [9], the IC50 worked out at 500 nM.
Turning to `COc1cccc(CCN2CCc3cc(O)c(OC)cc3C2)c1`, the IC50 was greater than 50000 nM in the data set with HL-60 and 120 nM in [9]. The MIC against Yarrowia lipolytica [1], against Nakaseomyces glabratus [4] and in the data set with Saccharomyces cerevisiae [13] was greater than 20 µg/mL each time. Further, the “7-DHCR inhibition (active/not active)” value in data set [2] is “Active”. Further, the Activity result (in the data set with Nakaseomyces glabratus [3]; in data set [5]; in data set [6]; in data set [7]; in data set [8]; in the data set on Escherichia coli) was “Non-toxic” in each case. In addition, the Activity entry (with Yarrowia lipolytica [10]; in [11]; in the data set with Saccharomyces cerevisiae [12]) was “Non-toxic” each time.
Turning to `COc1cc2c(cc1O)CCN(CCc1ccc(Cl)cc1)C2`, the IC50 in the data set with HL-60 was greater than 50000 nM; in [9], 2.3 nM. The MIC with Yarrowia lipolytica [1], in the data set on Nakaseomyces glabratus [4] and against Saccharomyces cerevisiae [13] was greater than 20 µg/mL in each case. Besides, the “7-DHCR inhibition (active/not active)” value in data set [2] was “Active”. Also, the Activity entry (with Nakaseomyces glabratus [3]; in data set [5]; in data set [6]; in [7]; in [8]; in the data set with Escherichia coli) was “Non-toxic” each time. The Activity entry (in the data set with Yarrowia lipolytica [10]; in [11]; in the data set with Saccharomyces cerevisiae [12]) was “Non-toxic” in each case. For the same compound, the Ratio IC50 in [14] came out at 200.

The values are drawn from ChEMBL document CHEMBL2169759, “A new class of selective and potent 7-dehydrocholesterol reductase inhibitors” (J Med Chem, 2012).
